Experimental data reported in paper PMC5696082 (Analytical biochemistry, 2017).

Tests used:
hCE1 [1] = biological target: T1, hCE1 (Homo sapiens, UniProt P23141); assay: Specific activity of hCE1 towards substrates; format: biochemical
T1 sequence (P23141 18-567): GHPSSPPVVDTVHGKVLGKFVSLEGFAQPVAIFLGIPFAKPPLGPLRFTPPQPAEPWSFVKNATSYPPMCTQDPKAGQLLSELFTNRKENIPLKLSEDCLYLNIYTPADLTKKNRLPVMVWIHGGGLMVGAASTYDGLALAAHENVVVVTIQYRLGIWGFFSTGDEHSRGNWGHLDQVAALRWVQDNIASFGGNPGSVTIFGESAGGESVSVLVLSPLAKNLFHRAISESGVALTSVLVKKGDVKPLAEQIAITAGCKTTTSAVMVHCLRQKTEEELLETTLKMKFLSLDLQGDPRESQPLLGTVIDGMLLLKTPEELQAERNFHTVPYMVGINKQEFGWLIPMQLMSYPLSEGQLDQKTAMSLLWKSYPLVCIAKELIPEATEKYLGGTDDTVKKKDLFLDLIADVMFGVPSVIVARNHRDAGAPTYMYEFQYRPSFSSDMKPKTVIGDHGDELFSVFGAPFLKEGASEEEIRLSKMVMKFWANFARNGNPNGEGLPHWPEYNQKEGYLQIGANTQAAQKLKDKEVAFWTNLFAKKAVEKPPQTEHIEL
How it was run: (§1)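 Enzymes expressed in baculovirus-infected High Five cells: hCE1 CHAPS-solubilised from the 100,000 g pellet, then DEAE-purified; hCE2/hCE3 crude soluble fraction; FAAH crude insoluble fraction. Substrate added to 50 µM final in 100 mM sodium phosphate pH 8.0, 0.1 mg/mL BSA, 1% DMSO. Fluorescence read every 30 s for ≥10 min at 37°C. Rates corrected for estimated purity: hCE1 25%, hCE2 4%, hCE3 3.5% (3% in footnotes), FAAH 6.9%. Triplicates.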

Lung S9 = assay: Substrate hydrolysis by pooled tissue S9, lung; format: biochemical, human
How it was run: (§2)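 Commercial pooled human tissue S9 fraction added to substrate at 50 µM final in 100 mM sodium phosphate, pH 8.0, 0.1 mg/mL BSA. Fluorescence monitored every 30 s for at least 10 min at 37°C. Specific activity given as the mean of triplicates in one experiment, or mean ± standard deviation of 3 independent experiments run in triplicate.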

hCE1 [2] = biological target: T1, hCE1; assay: Kinetic properties; format: biochemical
hCE2 = biological target: T2, hCE2 (Homo sapiens, UniProt O00748); assay: Specific activity of hCE2 towards substrates; format: biochemical
T2 sequence (O00748 27-559): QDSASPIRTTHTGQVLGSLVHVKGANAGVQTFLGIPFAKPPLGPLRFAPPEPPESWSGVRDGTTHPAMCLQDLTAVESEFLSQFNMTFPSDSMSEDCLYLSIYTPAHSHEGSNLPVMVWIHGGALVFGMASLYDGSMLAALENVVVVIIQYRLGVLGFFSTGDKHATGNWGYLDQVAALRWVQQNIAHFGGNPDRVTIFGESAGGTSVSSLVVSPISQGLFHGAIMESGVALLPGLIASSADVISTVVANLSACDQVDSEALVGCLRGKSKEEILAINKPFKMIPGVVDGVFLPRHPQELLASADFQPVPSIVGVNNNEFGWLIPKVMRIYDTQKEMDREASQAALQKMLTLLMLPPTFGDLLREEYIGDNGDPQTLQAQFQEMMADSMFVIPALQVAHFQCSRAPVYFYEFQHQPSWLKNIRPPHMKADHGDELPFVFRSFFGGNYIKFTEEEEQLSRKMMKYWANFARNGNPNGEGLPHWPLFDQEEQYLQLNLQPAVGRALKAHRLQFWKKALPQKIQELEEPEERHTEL
How it was run: as §1

FAAH = biological target: T3, FAAH (Homo sapiens, UniProt O00519); assay: Specific activity of FAAH towards substrates; format: biochemical
T3 sequence (O00519 1-579): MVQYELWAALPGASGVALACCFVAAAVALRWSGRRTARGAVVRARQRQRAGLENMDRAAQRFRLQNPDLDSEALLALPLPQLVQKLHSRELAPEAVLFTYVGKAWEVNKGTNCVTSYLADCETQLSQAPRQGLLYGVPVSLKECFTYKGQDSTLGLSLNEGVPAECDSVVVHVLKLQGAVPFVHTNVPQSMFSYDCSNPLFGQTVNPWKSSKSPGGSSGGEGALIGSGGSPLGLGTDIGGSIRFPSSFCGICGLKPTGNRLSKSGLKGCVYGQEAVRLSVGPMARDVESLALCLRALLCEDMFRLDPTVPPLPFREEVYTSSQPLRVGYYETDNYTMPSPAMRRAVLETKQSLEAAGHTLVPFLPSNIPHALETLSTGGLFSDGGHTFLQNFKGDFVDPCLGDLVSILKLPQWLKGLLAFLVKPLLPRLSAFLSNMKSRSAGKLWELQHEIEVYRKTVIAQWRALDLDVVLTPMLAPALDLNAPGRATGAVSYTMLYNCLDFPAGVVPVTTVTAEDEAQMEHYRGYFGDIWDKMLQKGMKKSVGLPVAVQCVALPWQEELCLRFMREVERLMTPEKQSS
How it was run: as §1

hCE3 = biological target: T4, hCE3 (Homo sapiens, UniProt Q6UWW8); assay: Specific activity of hCE3 towards substrates; format: biochemical
T4 sequence (Q6UWW8 27-571): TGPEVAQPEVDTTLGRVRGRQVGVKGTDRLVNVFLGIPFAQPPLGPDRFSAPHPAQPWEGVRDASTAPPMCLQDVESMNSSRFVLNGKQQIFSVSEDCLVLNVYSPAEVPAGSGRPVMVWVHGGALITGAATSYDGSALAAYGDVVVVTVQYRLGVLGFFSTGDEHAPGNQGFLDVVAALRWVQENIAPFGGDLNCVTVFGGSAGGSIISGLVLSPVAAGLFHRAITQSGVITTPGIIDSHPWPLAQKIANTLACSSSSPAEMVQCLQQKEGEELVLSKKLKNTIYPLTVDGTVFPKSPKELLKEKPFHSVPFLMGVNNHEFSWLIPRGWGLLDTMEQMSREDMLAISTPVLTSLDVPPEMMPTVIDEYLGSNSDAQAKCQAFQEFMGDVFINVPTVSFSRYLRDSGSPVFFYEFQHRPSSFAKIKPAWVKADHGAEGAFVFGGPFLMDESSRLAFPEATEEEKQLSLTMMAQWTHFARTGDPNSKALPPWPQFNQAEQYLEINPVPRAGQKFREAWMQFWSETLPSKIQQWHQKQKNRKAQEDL
How it was run: as §1

Liver S9 = assay: Substrate hydrolysis by pooled tissue S9, liver; format: biochemical, human
How it was run: as §2

Intestine S9 = assay: Substrate hydrolysis by pooled tissue S9, intestine; format: biochemical, human
How it was run: as §2

[3] = Background hydrolysis of substrates in phosphate buffer; format: physicochemical

- Turnover by hCE1, times lower than CMNA (hCE1 [1]): 10 times
- Preference of hCE1 over the other esterases tested (hCE1 [1]; 13 other esterases / serine hydrolases): ≥ 10 fold
- Hydrolysis Specific Activity (hCE1 [1]; Table 6, hCE1): 370 ± 27 pmol/min/µg
- Catalytic efficiency of hCE1, fold lower than that of CMNA (hCE1 [2]): approximately 16 fold
- Vmax with hCE1, fold lower than CMNA (hCE1 [2]): 3 fold
- Vmax, fold higher with hCE1 than hCE2 (hCE1 [2]): 120 fold
- Selectivity of hCE1 turnover compared to hCE2 (hCE2): 40- to 50 fold
- hCE2 Specific activity (hCE2; Table 3, [S] = 50 µM, 37°C, pH 8, estimated 4% purity): 13 pmol/min/µg
- Hydrolysis Specific Activity (hCE2; Table 6, hCE2): 6.4 ± 0.7 pmol/min/µg
- Selectivity of hCE1 over FAAH (turnover) (FAAH): 10 fold
- hCE3 Specific activity (hCE3; Table 3, [S] = 50 µM, 37°C, pH 8, estimated 3% purity): <1 pmol/min/µg
- Hydrolysis Specific Activity (hCE3; Table 6, hCE3): 1.4 ± 0.4 pmol/min/µg
- Background hydrolysis, fold lower than CMNA ([3]; phosphate buffer): 200 fold
- Rate of background hydrolysis ([3]; phosphate buffer 100 mM, pH 8, 0.1 mg/mL BSA): 0.1 pmol/min
SMILES: CCCCC(C)CCC(=O)Nc1ccc(OC)nc1C (centres unmarked) [4-MOMMP, N-(6-methoxy-2-methylpyridin-3-yl)-4-methyloctanamide]
- Hydrolysis Specific Activity (Lung S9): 0.20 ± 0.02 pmol/min/µg
- Hydrolysis Specific Activity (Liver S9): 5.5 ± 0.4 pmol/min/µg
- Hydrolysis Specific Activity (Intestine S9): <0.05 pmol/min/µg
